Experiment [1] concerns WIL2. Nature of the experiment: Compound was tested for inhibition of human W1L2 cell growth. It is filed as functional, cell-based.
The target in experiment [2] is Thymidylate synthase (Mus musculus, UniProt P07607). Briefly: Inhibition of Thymidylate Synthase(TS) from mouse L1210 cells. As to conditions: read-out: Ki app. The class given is cell-based.
Experiment [3] is filed under the species Mus musculus. Nature of the experiment: Compound was tested for inhibition of L1210:1565 cell growth in mouse. It is filed as functional, organism-based. Put shortly:
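Growth inhibition measured in L1210:1565, a mouse L1210 mutant line with an impaired reduced folate/MTX transport carrier. The line was selected for resistance to CI-920, an RFC-transported agent, and is cross-resistant to MTX. Result expressed as IC50.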

The species named for experiment [4] is Mus musculus. Nature of the experiment: Compound was tested for inhibition of L1210:R D1694 cell growth in mouse. It is filed as functional, organism-based. As to conditions: L1210 (RD1694).
For experiment [5], the species on record is Mus musculus. Briefly: Compound was tested for inhibition of L1210 cell growth in mouse. It is filed as functional, organism-based.

By pIC50 is commonly meant the IC50 on a negative log10 scale, so that one unit is a factor of ten. A lower pIC50 goes with a large IC50. By pKi is commonly meant the Ki on a negative log10 scale, so that one unit is a factor of ten.

Each structure is given as a SMILES string. pIC50, pKi: −log10 of the molar value.

Thymidylate synthase, sequence (P07607 whole entry): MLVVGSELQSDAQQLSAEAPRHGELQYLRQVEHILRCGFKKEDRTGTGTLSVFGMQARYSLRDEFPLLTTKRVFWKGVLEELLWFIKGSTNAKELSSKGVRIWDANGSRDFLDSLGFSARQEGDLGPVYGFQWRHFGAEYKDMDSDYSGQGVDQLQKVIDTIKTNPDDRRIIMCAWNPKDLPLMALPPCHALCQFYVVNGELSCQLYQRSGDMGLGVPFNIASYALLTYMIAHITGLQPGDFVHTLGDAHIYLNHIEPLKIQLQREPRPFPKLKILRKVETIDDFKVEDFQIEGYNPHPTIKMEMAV

For `C#CCN(Cc1ccc2nc(C)nc(O)c2c1)c1ccc(C(=O)N[C@@H](CCC(=O)NC(C)(C)C(=O)O)C(=O)O)cc1`, the pIC50 in experiment [1] was 6.51; in experiment [3], 4.15; in experiment [4], 5.15; in experiment [5] it was 5.60. In experiment [2], the pKi was 7.38.

For the origin of these results see ChEMBL document CHEMBL1130343, “Folate-based inhibitors of thymidylate synthase: synthesis and antitumor activity of gamma-linked sterically hindered dipeptide analogues of 2-desamino-2-methyl-N10-propargyl-5,8-dideazafolic acid (ICI 198583)” (J Med Chem, 1997).
